{
  "source": "ChEMBL document CHEMBL2331117",
  "about": "(J Med Chem, 2013)",
  "key": {"[1]": {"test": "Metabolic stability in dog liver microsomes after 30 mins", "type": "ADME, Canis lupus familiaris, Microsome", "details": "read-out: Stability"}, "[2]": {"target": "Ribosomal protein S6 kinase beta-1 (Homo sapiens, UniProt P23443)", "sequence (P23443 whole entry)": "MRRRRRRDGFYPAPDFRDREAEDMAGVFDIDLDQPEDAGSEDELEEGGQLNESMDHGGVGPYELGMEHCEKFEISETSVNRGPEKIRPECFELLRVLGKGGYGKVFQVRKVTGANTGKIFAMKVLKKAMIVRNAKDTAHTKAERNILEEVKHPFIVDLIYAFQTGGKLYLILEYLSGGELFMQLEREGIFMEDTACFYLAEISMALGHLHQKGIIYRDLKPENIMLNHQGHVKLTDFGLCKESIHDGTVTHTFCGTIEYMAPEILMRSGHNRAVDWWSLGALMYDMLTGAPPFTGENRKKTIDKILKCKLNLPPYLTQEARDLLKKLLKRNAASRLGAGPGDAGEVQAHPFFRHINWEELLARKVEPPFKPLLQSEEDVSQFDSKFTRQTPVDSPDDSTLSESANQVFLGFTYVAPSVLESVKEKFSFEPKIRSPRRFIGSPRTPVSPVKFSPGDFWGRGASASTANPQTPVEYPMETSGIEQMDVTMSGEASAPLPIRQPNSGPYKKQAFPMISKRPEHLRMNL", "test": "Inhibition of p70S6K (unknown origin)"}, "[3]": {"test": "Plasma concentration in mouse at 100 mg/kg, po after 4 hrs", "type": "ADME, organism-based", "parameters": "dose 100 mg/kg, route oral"}, "[4]": {"target": "Vascular endothelial growth factor receptor 2 (Homo sapiens, UniProt P35968)", "sequence (P35968 whole entry)": "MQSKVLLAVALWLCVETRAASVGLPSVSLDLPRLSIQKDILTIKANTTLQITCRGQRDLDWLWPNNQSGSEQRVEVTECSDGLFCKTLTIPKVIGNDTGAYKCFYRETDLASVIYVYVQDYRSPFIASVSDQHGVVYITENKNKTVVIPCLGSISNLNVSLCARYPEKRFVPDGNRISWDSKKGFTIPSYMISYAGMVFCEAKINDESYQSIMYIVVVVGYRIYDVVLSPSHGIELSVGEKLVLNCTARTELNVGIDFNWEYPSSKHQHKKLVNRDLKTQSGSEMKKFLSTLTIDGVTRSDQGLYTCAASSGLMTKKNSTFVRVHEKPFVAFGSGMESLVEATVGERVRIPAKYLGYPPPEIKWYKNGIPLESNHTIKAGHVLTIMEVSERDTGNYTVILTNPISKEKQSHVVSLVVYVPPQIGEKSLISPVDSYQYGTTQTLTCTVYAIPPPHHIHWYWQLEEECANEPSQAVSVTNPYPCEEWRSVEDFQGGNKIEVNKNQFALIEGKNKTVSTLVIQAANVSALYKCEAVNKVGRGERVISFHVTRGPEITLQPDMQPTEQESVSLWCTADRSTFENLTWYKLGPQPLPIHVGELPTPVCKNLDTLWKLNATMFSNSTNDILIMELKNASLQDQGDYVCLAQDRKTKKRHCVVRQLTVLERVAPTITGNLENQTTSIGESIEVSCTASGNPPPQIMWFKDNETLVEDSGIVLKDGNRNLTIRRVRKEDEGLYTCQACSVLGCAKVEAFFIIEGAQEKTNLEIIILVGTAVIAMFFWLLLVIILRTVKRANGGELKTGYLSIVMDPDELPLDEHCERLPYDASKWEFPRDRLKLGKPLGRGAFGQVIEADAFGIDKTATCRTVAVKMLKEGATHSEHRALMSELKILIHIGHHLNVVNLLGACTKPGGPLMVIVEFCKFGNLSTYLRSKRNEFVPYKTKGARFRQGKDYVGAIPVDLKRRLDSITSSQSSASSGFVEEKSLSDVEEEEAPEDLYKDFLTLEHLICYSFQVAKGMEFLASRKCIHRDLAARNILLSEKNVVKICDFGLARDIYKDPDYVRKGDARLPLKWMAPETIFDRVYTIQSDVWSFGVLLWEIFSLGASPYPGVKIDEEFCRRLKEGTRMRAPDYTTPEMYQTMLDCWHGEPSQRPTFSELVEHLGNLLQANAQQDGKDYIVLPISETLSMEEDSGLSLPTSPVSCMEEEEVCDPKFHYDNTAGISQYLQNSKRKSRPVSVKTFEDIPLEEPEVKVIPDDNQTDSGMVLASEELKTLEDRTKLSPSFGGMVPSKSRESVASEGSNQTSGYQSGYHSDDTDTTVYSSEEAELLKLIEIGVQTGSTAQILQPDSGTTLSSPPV", "test": "Inhibition of KDR (unknown origin)"}, "[5]": {"test": "Drug uptake in tumor of athymic mouse xenografted with human MCF7 cells at 100 mg/kg, po after 24 hrs", "type": "ADME, organism-based, Neoplasm", "parameters": "dose 100 mg/kg, route oral", "details": "in vivo, BLD = below limit of detection"}, "[6]": {"test": "Drug uptake in tumor of athymic mouse xenografted with human MCF7 cells at 100 mg/kg, po after 32 hrs", "type": "ADME, organism-based, Neoplasm", "parameters": "dose 100 mg/kg, route oral", "details": "read-out: Drug uptake"}, "[7]": {"test": "Half life in athymic nude mouse at 10 mg/kg, iv", "type": "ADME, organism-based", "parameters": "dose 10 mg/kg, route intravenous", "details": "in vivo", "in_short": "(§1)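 Single-dose PK: female athymic nude mice (10 mg/kg), female CD rats and male beagle dogs (3 mg/kg), male cynomolgus monkeys (3 mg/kg), given iv and by oral gavage. Solution in EPW (5% ethanol/45% PEG400/water), with 1:2 HCl (m/m) for mouse, rat and dog and 1:1.5 HCl (m/m) for monkey. Plasma levels followed over 24 h.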"}, "Mus musculus [8]": {"system": "Mus musculus", "test": "In vivo inhibition of mTORC1-mediated phosphorylation of pS6 at (serine 240/244) in human PC3 cells xenografted into athymic nude mouse at 100 mg/kg, po after 24 hrs by Western blotting analysis relative to control", "type": "functional", "details": "PC-3, 24 h", "in_short": "(§2)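 PC-3 cells grown in DMEM with 20% FBS were implanted subcutaneously at 3 × 10^6 cells in ice-cold HBSS into the hindflank of 5−8 week old male nude mice. At tumor size 200−500 mg, mice received a single oral dose of 100 mg/kg. Plasma and tumors were collected at 1, 4, 8, 16, 24 and 32 h. Tumor lysates from each group (n = 5) were pooled. Phospho-proteins were quantified by Western blot and normalized to α-tubulin.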"}, "[9]": {"test": "Drug uptake in tumor of athymic mouse xenografted with human PC3 cells at 100 mg/kg, po after 16hrs", "type": "ADME, organism-based, Neoplasm, PC-3", "parameters": "dose 100 mg/kg, route oral", "details": "read-out: Drug uptake", "in_short": "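PC-3 cells (3 × 10⁶, passages 10–14, in ice-cold HBSS) were implanted sc in 5–8 week old male nude mice. Tumors of 200–500 mg received a single oral 100 mg/kg dose. Plasma and tumor were collected at 1, 4, 8, 16, 24 and 32 h and homogenized in buffer. Lysates were pooled per group (n = 5), and phospho-proteins were measured by Western blot normalized to α-tubulin.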"}, "Mus musculus [10]": {"system": "Mus musculus", "test": "In vivo inhibition of mTORC1-mediated phosphorylation of 4EBP1 at ([…]) in human PC3 cells xenografted into athymic nude mouse at 100 mg/kg, po after 32 hrs by Western blotting analysis relative to control", "type": "functional", "details": "PC-3, 32 h", "in_short": "as §2"}, "[11]": {"test": "Oral bioavailability in athymic nude mouse at 10 mg/kg", "type": "ADME, organism-based", "details": "in vivo", "in_short": "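For single-dose PK, compound was given intravenously and by oral gavage as a solution in EPW (5% ethanol/45% PEG400/water + 1:2 HCl m/m). Doses were 10 mg/kg in female athymic nude mice and 3 mg/kg in female CD rats and male beagle dogs.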"}, "Mus musculus [12]": {"system": "Mus musculus", "test": "In vivo inhibition of mTORC2-mediated phosphorylation of AKT at […] in human MCF7 cells xenografted into athymic nude mouse at 100 mg/kg, po after 8 hrs by Western blotting analysis relative to control", "type": "functional", "details": "MCF7, 8 h", "in_short": "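Human MCF-7 cells were implanted subcutaneously into the hindflank of female nude mice aged 5−8 weeks, at 5 × 10^6 cells in 50% cold HBSS/50% growth-factor-reduced matrigel. At a tumor size of 40−150 mg, mice got one oral dose. Tumor lysates were pooled per group. Phospho-AKT (T308) was read by Western blot and normalized to α-tubulin.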"}, "[13]": {"test": "AUC (0 to infinity) in athymic nude mouse at 10 mg/kg, iv", "type": "ADME, organism-based", "parameters": "time infinity, dose 10 mg/kg, route intravenous", "details": "plasma", "in_short": "as §1"}, "[14]": {"test": "Plasma concentration in athymic mouse plasma xenografted with human MCF7 cells at 100 mg/kg, po after 8 hrs", "type": "ADME, organism-based", "parameters": "dose 100 mg/kg, route oral"}, "Mus musculus [15]": {"system": "Mus musculus", "test": "In vivo inhibition of mTORC2-mediated phosphorylation of AKT at serine 473 in human MCF7 cells xenografted into athymic nude mouse at 100 mg/kg, po after 32 hrs by Western blotting analysis relative to control", "type": "functional", "details": "MCF7, 32 h", "in_short": "(§3)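 MCF-7 cells (DMEM, 10% FBS) were implanted subcutaneously at 5 × 10^6 cells in 50% cold HBSS/50% growth-factor-reduced matrigel into the hindflank of 5−8 week old female nude mice. At tumor size 40−150 mg, mice received a single oral dose of 100 mg/kg. Tumor lysates were pooled per group. Phospho-AKT (S473, T308), p70S6K (T389), S6 (S240/244) and 4E-BP1 (T37/46) were measured by Western blot normalized to α-tubulin.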"}, "Mus musculus [16]": {"system": "Mus musculus", "test": "In vivo inhibition of mTORC1-mediated phosphorylation of pS6 at (serine 240/244) in human MCF7 cells xenografted into athymic nude mouse at 100 mg/kg, po after 1 hr by Western blotting analysis relative to control", "type": "functional", "details": "MCF7, 1 h", "in_short": "as §3"}},
  "data": [
    {"molecule": "Cc1c(C(=O)N2CCOc3ccc(-c4ccc(N)nc4)cc3C2)ccc(S(C)(=O)=O)c1F", "values": [
      {"measurement": "remaining at 0.5 h", "setting": "[1]", "result": 82, "unit": "%"},
      {"measurement": "IC50", "setting": "[2]", "result": "> 3.5", "unit": "µM"},
      {"measurement": "concentration at 4 h", "setting": "[3]", "result": 17.8, "unit": "µM"},
      {"measurement": "IC50", "setting": "[4]", "result": "> 3.5", "unit": "µM"},
      {"measurement": "Drug uptake", "setting": "[5]", "result": "BLD"},
      {"measurement": "concentration at 32 h", "setting": "[6]", "result": 0.1, "unit": "µM"},
      {"measurement": "half-life", "setting": "[7]", "result": 1.35, "unit": "h"},
      {"measurement": "inhibition in vivo at 100 mg/kg", "setting": "Mus musculus [8]", "result": 8, "unit": "%"},
      {"measurement": "concentration at 16 h", "setting": "[9]", "result": 7.34, "unit": "µM"},
      {"measurement": "inhibition in vivo at 100 mg/kg", "setting": "Mus musculus [10]", "result": 33, "unit": "%"},
      {"measurement": "bioavailability", "setting": "[11]", "result": 31.4, "unit": "%"},
      {"measurement": "inhibition in vivo at 100 mg/kg", "setting": "Mus musculus [12]", "result": -2, "unit": "%"},
      {"measurement": "AUC(0-inf)", "setting": "[13]", "result": 8, "unit": "µM·h"},
      {"measurement": "concentration at 8 h", "setting": "[14]", "result": 16.5, "unit": "µM"},
      {"measurement": "inhibition in vivo at 100 mg/kg", "setting": "Mus musculus [15]", "result": 11, "unit": "%"},
      {"measurement": "inhibition in vivo at 100 mg/kg", "setting": "Mus musculus [16]", "result": 96, "unit": "%"}
    ]}
  ]
}
